# Compounds with a hit are over-represented: about 3.1% of the library has one in this group of screens.
# rRNA inh HTS = inhibitors of bacterial rRNA selective over humanized ribosomes. E. coli WT GFP vs humanized-ribosome RFP mutants, fluorescence, 24 h; active compounds read low; DMSO median 0, no signal -100. GFP signal change (wild-type ribosome), % (concentration not given with the values). hit rate 1.6% among 350,000;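 active means significant combined selectivity score with lowered wild-type GFP, culture density cut under 30%, mutant RFP and density less affected; inactive means any of these conditions unmet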
# miR-122 sensor = inhibitors of miR-122 in Huh7 cells; Huh7 miR-122 Renilla luciferase sensor, 48 h; neutral wells = 0, positive control = 100; activation (reporter increase), % at 12.5 µM; hit rate 0.3% among 340,000;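 active means mean replicate activation score at least 90 and every replicate individually at or above 90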;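 further: higher luciferase means less miR-122 activity so hits act as miR-122 inhibitors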
# Cneo AK release = Cryptococcus neoformans lysis via adenylate kinase release | C. neoformans lysis, adenylate kinase release luminescence, 4 h; normalised: neutral wells 0, clomiphene wells 100 | lysis activity, % at 15 µM | hit rate 0.2% among 360,000;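 active means mean lysis activity across replicates of at least 80%, whatever share of replicates individually reach that level; inactive means mean lysis activity below 80%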
#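 Assay system: log-phase C. neoformans yeast / Quantity: yeast cell density of 5 × 10^6 cells/mL / Medium: fresh YPD growth medium / Compound: single dose / Timing: static 4 h at 37 °C with compound, 1 h detection / Measured by: adenylate kinase release luminescence / Read-out: lysis from increased AK signal / Benchmarks: Clomiphene as positive lysis control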
# E-selectin induc = induces E-selectin expression in human endothelial cells; P16581; HUVEC E-selectin immunofluorescence imaging; normalized: neutral wells 0, TNF-alpha wells 100; activation, % at 7.58 µM; hit rate 0.37% among 260,000;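 active means mean E-selectin-positive cell signal at least 10% of the positive control, reached in at least 60% of replicates, without over 20% cell loss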
# Target sequence (P16581 whole entry, looked up): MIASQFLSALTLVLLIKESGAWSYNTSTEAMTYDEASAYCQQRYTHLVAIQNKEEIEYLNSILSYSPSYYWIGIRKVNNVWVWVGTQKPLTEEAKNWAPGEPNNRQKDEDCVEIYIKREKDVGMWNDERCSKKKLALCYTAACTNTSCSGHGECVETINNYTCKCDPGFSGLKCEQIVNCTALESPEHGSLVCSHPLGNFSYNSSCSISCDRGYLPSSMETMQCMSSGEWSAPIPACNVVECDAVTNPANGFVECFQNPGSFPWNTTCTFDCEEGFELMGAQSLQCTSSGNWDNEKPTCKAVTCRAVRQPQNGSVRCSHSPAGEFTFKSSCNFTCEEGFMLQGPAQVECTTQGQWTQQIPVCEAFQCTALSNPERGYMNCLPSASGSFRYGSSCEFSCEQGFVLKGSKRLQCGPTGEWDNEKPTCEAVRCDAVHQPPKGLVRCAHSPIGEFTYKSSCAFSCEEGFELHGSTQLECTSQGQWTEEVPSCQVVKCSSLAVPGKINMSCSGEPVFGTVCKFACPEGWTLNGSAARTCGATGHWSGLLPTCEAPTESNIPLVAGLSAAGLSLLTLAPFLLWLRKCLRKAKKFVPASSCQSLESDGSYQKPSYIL
#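 Assay system: HUVEC primary endothelial cells. Input: 3,000 HUVEC seeded per well. Doses: one compound dose added by pin transfer. Read-out basis: % PE-positive cells. Benchmarks: TNF-alpha high, DMSO low. Detection: immunofluorescence imaging. Buffer or medium: EGM-2, gelatin.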
# DENV2 CPE = inhibitors of DENV2 cytopathic effect | DENV2-infected cells, cytopathic effect rescue, plate reader | CPE inhibition, % at 9.99 µM | hit rate 1.7% among 350,000; in the data active means CPE inhibition above about 20%, passing the limit was not always enough; tested in BHK-21 cells;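 further: 0% = median of neutral control wells and 100% = median of positive control wells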
# * hit, by the source's call; ? = inconclusive; nt = no result given; ! = not active in a repeat; [ ] = remark or other dose.
SMILES,rRNA inh HTS,miR-122 sensor,Cneo AK release,E-selectin induc,DENV2 CPE
COc1cccc(/C=N/NC(=O)c2cc(-c3cccn3C)n[nH]2)c1O,-36*,nt,nt,3,-3
C[C@@H]1CN([C@H](C)CO)C(=O)c2cc(NC(=O)Nc3ccc4c(c3)OCO4)ccc2O[C@@H]1CN(C)S(=O)(=O)c1ccccc1,-5,1[16.7 µM],-1,-3,-2
Nc1ccccc1SC(CC(=O)c1ccccc1)c1cccc([N+](=O)[O-])c1 (centres undefined),-24*,-1,-1,-1,-4
CN(C)C(=O)C[C@H]1C=C[C@H](NC(=O)C2CC2)[C@@H](CO)O1,-1,nt,-2,0,-2
O=[N+]([O-])c1cc(C(F)(F)F)cc([N+](=O)[O-])c1NCCNC(=S)Nc1cccc(F)c1,-25*,nt,nt,5,-5
CCCCCCN1C[C@H](O)[C@@H](n2cc(C3CC3)nn2)C[C@@H]1c1ccccc1,-16*,3,2,nt,-8
C[C@@H]1CN([C@@H](C)CO)C(=O)c2cccc(NC(=O)Nc3ccccc3)c2O[C@H]1CN(C)Cc1ccc(Cl)c(Cl)c1,-2,33[16.7 µM],0,nt,-12
COc1ccc(CN(C)C[C@@H]2Oc3ccc(NC(=O)CCN4CCOCC4)cc3C(=O)N([C@@H](C)CO)C[C@H]2C)cc1,-4,-7[16.7 µM],44,3,21*
Cc1cc(OC(C)C(=O)NCCCN2CCOCC2)ccc1Cl (centres undefined),15,nt,10,-1,-1
O=C(COc1ccc2ccccc2c1)NNC(=O)c1cnccn1,nt,nt,nt,-3,nt
Cc1ccc(NC(N)=S)cc1C,5,-6,-2,0,4
CC1(C)CC(=O)C2=C(C1)Nc1cc3c(cc1C2c1ccc2c(c1)OCO2)OCO3 (centres undefined),1,2,-1,nt,38*
CC(C)C#Cc1ccc2c(c1)O[C@@H](CN(C)S(=O)(=O)c1cn(C)cn1)[C@H](C)CN([C@H](C)CO)S2(=O)=O,-7,10[16.7 µM],2,1,5
C[C@H](CO)N1C[C@H](C)[C@@H](CN(C)CC2CCCCC2)Oc2ccc(NC(=O)C3CCCCC3)cc2C1=O,2,-5[16.7 µM],-1,nt,23*
C[C@@H]1CN([C@H](C)CO)C(=O)c2cc(NC(=O)Cc3ccccc3)ccc2O[C@@H]1CN(C)S(=O)(=O)c1ccc(Cl)cc1,-4,99*[16.7 µM],6,-21,-3
COc1ccc(C[C@@H]2CCn3cc(nn3)COC[C@H](C(C)C)NC2=O)cc1,1,nt,4,0,-2
N[C@@H](Cc1ccc(O)c(O)c1)C(=O)O,nt,2,-1,0,-2
COC(=O)C[C@H]1CC[C@H]2[C@@H](COc3ccc(NS(=O)(=O)c4ccccc4F)cc3C(=O)N2C)O1,1,nt,nt,0,-11
CCCn1c(NC(=O)c2cccc(C)c2C)nc2ccccc21,nt,118*,-3,nt,nt
COc1cccc(S(=O)(=O)N[C@@H]2CC[C@@H](CCn3cc(-c4ccccn4)nn3)O[C@H]2CO)c1,0,nt,-1,0,?
C[C@H](CO)N1C[C@H](C)[C@@H](CN(C)S(C)(=O)=O)Oc2ncc(C3=CCCCC3)cc2C1=O,3,-3[16.7 µM],nt,1,nt
COc1ccccc1S(=O)(=O)Nc1ccc2c(c1)C(=O)N(C)C[C@@H](OC)[C@H](C)CN[C@@H](C)CO2,3,nt,-3,0,1
C[C@H](CO)N1C[C@H](C)[C@H](CN(C)Cc2ccccc2)OCCCC[C@H](C)Oc2ccc(NC(=O)NC3CCCCC3)cc2C1=O,-5,10[16.7 µM],-1,0,29*
C[C@@H]1CN([C@H](C)CO)C(=O)c2cc(-c3ccc(C#N)cc3)cnc2O[C@@H]1CN(C)C(=O)Nc1ccc(F)cc1,-1,5[16.7 µM],83*,0,5
CNCCCC1c2ccccc2C=Cc2ccccc21,7,-5,1,0,26*
COc1ccc(NC(=O)Nc2ccc3c(c2)C(=O)N([C@@H](C)CO)C[C@@H](C)[C@H](CN(C)Cc2ccccc2)OCCCC[C@@H](C)O3)cc1,3,-8[16.7 µM],0,0,11

# Source: PubChem
